Experimental data as given in ChEMBL document CHEMBL4814011, “Discovery of a novel class of inhaled dual pharmacology muscarinic antagonist and β2 agonist (MABA) for the treatment of chronic obstructive pulmonary disease (COPD)” (Bioorg Med Chem Lett, 2021).
Active and inactive are the calls of the source. No cut-off for these calls is given here.

Assays:
[1] = target: Muscarinic acetylcholine receptor M3 (Homo sapiens, UniProt P20309); assay: Displacement of [3H]-N-methylscopolamine from human muscarinic M3 receptor
[2] = target: Beta-2 adrenergic receptor (Homo sapiens, UniProt P07550); assay: Displacement of 125I-cyanopindolol from human adrenergic beta2 receptor
Outline: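 Radioligand binding on cloned human β2 adrenoceptor, with displacement of 125I-cyanopindolol.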

[3] = (§1) Antagonist activity at muscarinic M3 receptor in guinea pig trachea assessed as inhibition of carbachol-induced contraction; assay type: tissue-based, Cavia porcellus
Outline: (§2)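 Isolated guinea pig tracheal tissue was contracted with the muscarinic agonist carbachol, and inhibition of contraction was scored. A parallel histamine (H1) challenge, opposed only by the β2 component, was used to estimate the β2 share.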

Cavia porcellus [4] = species: Cavia porcellus; assay: Activity at muscarinic M3 and adrenergic beta2 in guinea pig trachea assessed as time taken for compound action by MABA assay; assay type: tissue-based
[5] = target: beta-2 adrenergic receptor (guinea pig); assay: Agonist activity at beta-2 adrenergic receptor in guinea pig trachea assessed as inhibition of histamine-induced contraction
[6] = Protein binding in human plasma; assay type: ADME, cell-free; conditions: for fraction unbound: read-out: PPB (converted)
[7] = Protein binding in rat plasma; assay type: ADME, cell-free; conditions: for fraction unbound: read-out: PPB (converted)
[8] = In vivo agonist activity at adrenergic beta2 receptor in guinea pig assessed as reduction in acetylcholine/histamine-induced bronchoconstriction at 1 mg/kg, IT(Intratracheal) measured after 1 hr by Konzett-Roessler methodology relative to control; assay type: functional; conditions: Cavia porcellus, inhaled or nasal
[9] = In vivo agonist activity at adrenergic beta2 receptor in guinea pig assessed as reduction in acetylcholine/histamine-induced bronchoconstriction at 3 mg/kg, IT(Intratracheal) measured after 1 hr by Konzett-Roessler methodology relative to control; assay type: functional; conditions: Cavia porcellus, inhaled or nasal
[10] = In vivo agonist activity at adrenergic beta2 receptor in guinea pig assessed as reduction in acetylcholine/histamine-induced bronchoconstriction at 3 mg/kg, IT(Intratracheal) measured after 24 hrs by Konzett-Roessler methodology relative to control; assay type: functional; conditions: Cavia porcellus, inhaled or nasal
[11] = In vivo agonist activity at adrenergic beta2 receptor in guinea pig assessed as reduction in acetylcholine/histamine-induced bronchoconstriction at 1 mg/kg, IT(Intratracheal) measured after 24 hrs by Konzett-Roessler methodology relative to control; assay type: functional; conditions: Cavia porcellus, inhaled or nasal
[12] = Protein binding in guinea pig plasma; assay type: ADME, cell-free, Cavia porcellus
Cavia porcellus [13] = species: Cavia porcellus; assay: as §1; assay type: tissue-based; outline: as §2

Chain of Beta-2 adrenergic receptor (P07550 whole entry): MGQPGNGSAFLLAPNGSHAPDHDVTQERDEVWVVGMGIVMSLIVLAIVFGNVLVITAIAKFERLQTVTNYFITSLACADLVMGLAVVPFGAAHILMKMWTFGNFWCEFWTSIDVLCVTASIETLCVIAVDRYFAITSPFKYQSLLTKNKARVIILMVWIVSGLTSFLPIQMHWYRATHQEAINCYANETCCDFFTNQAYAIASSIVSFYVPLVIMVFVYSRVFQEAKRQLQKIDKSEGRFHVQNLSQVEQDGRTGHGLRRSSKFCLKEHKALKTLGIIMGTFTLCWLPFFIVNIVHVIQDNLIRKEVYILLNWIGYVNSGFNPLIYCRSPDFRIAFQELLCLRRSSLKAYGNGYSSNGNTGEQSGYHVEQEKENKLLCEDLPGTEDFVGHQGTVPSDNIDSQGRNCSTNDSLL
Chain of Muscarinic acetylcholine receptor M3 (P20309 whole entry): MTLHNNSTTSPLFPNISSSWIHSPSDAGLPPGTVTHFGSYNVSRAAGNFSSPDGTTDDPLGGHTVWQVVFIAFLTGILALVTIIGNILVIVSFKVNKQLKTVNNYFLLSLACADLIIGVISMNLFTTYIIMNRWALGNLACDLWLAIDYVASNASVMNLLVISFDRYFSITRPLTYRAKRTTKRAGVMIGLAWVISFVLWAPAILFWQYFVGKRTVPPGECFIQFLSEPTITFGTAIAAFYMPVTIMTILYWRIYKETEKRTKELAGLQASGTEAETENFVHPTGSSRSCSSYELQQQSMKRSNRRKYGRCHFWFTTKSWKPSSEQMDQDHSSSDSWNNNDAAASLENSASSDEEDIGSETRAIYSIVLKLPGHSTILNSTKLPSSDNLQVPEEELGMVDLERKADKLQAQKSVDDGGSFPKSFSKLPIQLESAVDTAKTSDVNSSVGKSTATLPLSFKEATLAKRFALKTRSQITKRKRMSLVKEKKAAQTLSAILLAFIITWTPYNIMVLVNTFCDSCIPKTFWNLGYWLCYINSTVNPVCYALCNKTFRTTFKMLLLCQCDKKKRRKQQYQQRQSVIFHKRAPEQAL

In the case of O=C(NC(c1ccccc1)c1cccc(OCCCCCCCCNC[C@H](O)c2ccc(O)c3[nH]c(=O)ccc23)c1)O[C@H]1CN2CCC1CC2 (stereo partly specified), the Ki [1] is reported as 158 pM, the Ki [2] is reported as 200 pM and the pIC50 [3] is reported as 8.7. The TIME (Cavia porcellus [4]; filed as modulator) was less than 1.5 h and the pIC50 [5] was 7.8.
O=C(NC(c1ccccc1)c1cccc(OCCCCCCCNC[C@H](O)c2ccc(O)c3[nH]c(=O)ccc23)c1)O[C@H]1CN2CCC1CC2 (stereo partly specified) gave a Ki [1] of 398 pM, a Ki [2] of 100 pM and a pIC50 [3] of 9.3. It also gave a TIME (Cavia porcellus [4]; filed as modulator) of less than 1.5 h and a pIC50 [5] of 8.1.
Compound O=C(NC(c1ccccc1)c1cccc(OCCCCCNC[C@H](O)c2ccc(O)c3[nH]c(=O)ccc23)c1)O[C@H]1CN2CCC1CC2 (stereo partly specified) has a Ki [1] of 398 pM, a Ki [2] of 25.1 pM and a pIC50 [3] of 8.5. The TIME (Cavia porcellus [4]; filed as modulator) was less than 0.75 h and the pIC50 [5] was 9.
Work on O=C(N[C@@H](c1ccccc1)c1ccc(-c2cccc(OCc3ccc(C(=O)N(CCCNC[C@H](O)c4ccc(O)c5[nH]c(=O)ccc45)Cc4ccccc4)cc3)c2)cc1)O[C@H]1CN2CCC1CC2 yielded a Ki [1] of 126 pM, a Ki [2] of 100 pM and a pIC50 [3] of 8.7. It also gave a TIME (Cavia porcellus [4]) greater than 3 h, a fraction unbound [6] of less than 0.01 and a fraction unbound [7] of 0.03. For the same compound, the inhibition in vivo at 1 mg/kg [8] was 27%, the inhibition in vivo at 3 mg/kg [9] was 63% and the inhibition in vivo at 3 mg/kg [10] was 20%. It also gave a pIC50 [5] of 9.
For O=C(NC(c1ccccc1)c1cccc(OCCCCCCCCCNC[C@H](O)c2ccc(O)c3[nH]c(=O)ccc23)c1)O[C@H]1CN2CCC1CC2 (stereo partly specified), the Ki [1] was 251 pM, the Ki [2] was 200 pM and the pIC50 [3] was 7.5. For the same compound, the TIME (Cavia porcellus [4]) was greater than 4.5 h and the pIC50 [5] was 7.3.
For CCN(CCCNC[C@H](O)c1ccc(O)c2[nH]c(=O)ccc12)C(=O)c1ccc(COc2cccc(-c3ccc([C@@H](NC(=O)O[C@H]4CN5CCC4CC5)c4ccccc4)cc3)c2)cc1, the Ki [1] was 251 pM, the Ki [2] was 50.1 pM and the pIC50 [3] was 9.5. The TIME (Cavia porcellus [4]) was greater than 3.75 h, the fraction unbound [6] was 0.04 and the fraction unbound [7] was 0.06. The pIC50 [5] was 9.5.
For O=C(N[C@@H](c1ccccc1)c1cccc(OCc2ccc(CCNC[C@H](O)c3ccc(O)c4[nH]c(=O)ccc34)cc2)c1)O[C@H]1CN2CCC1CC2, the pIC50 [3] was 9.3, the TIME (Cavia porcellus [4]) was greater than 4.5 h and the PPB [6] was 98%. The PPB [7] was 98%, the inhibition in vivo at 1 mg/kg [8] was 20% and the inhibition in vivo at 3 mg/kg [9] was 67%. The inhibition in vivo at 1 mg/kg [11] was 42%, the inhibition in vivo at 3 mg/kg [10] was 35% and the PPB [12] was 99%. It also gave a pIC50 [5] of 9.1.
In the case of O=C(N[C@@H](c1ccccc1)c1cccc(OCCCCCCNC[C@H](O)c2ccc(O)c3[nH]c(=O)ccc23)c1)O[C@H]1CN2CCC1CC2, the Ki [1] is reported as 126 pM, the Ki [2] is reported as 501 pM and the pIC50 (Cavia porcellus [13]) is reported as “inactive”.
Work on O=C(NC(c1ccccc1)c1ccccc1)O[C@H]1CN2CCC1CC2 yielded a Ki [1] of 1260 pM.
In the case of O=C(N[C@H](c1ccccc1)c1cccc(OCCCCCCNC[C@H](O)c2ccc(O)c3[nH]c(=O)ccc23)c1)O[C@H]1CN2CCC1CC2, the Ki [1] is reported as 3980 pM, the Ki [2] is reported as 39.8 pM and the pIC50 (Cavia porcellus [13]) is reported as “inactive”.
In the case of O=C(N[C@@H](c1ccccc1)c1ccc(-c2cccc(OCc3ccc(C(=O)NCCCNC[C@H](O)c4ccc(O)c5[nH]c(=O)ccc45)cc3)c2)cc1)O[C@H]1CN2CCC1CC2, the Ki [1] is reported as 100 pM, the Ki [2] is reported as 12.6 pM and the pIC50 [3] is reported as 9.7. For the same compound, the TIME (Cavia porcellus [4]) was greater than 4.5 h, the fraction unbound [6] was 0.05 and the fraction unbound [7] was 0.05. For the same compound, the pIC50 [5] was 9.8.
Work on O=C(NC(c1ccccc1)c1ccc(OCCCCCCCCCNC[C@H](O)c2ccc(O)c3[nH]c(=O)ccc23)cc1)O[C@H]1CN2CCC1CC2 (stereo partly specified) yielded a Ki [1] of 10000 pM, a Ki [2] of 251 pM and a pIC50 [3] of 8.3. The TIME (Cavia porcellus [4]) was greater than 4.5 h and the pIC50 [5] was 7.3.
With O=C(NC(c1ccccc1)c1cccc(OCCCCCCNC[C@H](O)c2ccc(O)c3[nH]c(=O)ccc23)c1)O[C@H]1CN2CCC1CC2 (stereo partly specified) the Ki [1] was 316 pM, the Ki [2] was 15.8 pM and the pIC50 [3] was 9.9. The TIME (Cavia porcellus [4]; filed as modulator) was less than 2.25 h and the pIC50 [5] was 9.8.
